Results reported in ChEMBL document CHEMBL1128540, “Synthesis and quantitative structure-activity relationships of dequalinium analogues as K+ channel blockers: investigation into the role of the substituent at position 4 of the quinoline ring” (J Med Chem, 1995).

Experiments:
[1] = biological target: Small conductance calcium-activated potassium channel (Rattus norvegicus, UniProt P70604+P70606+P70605); assay: The SKCa-blocking action was assessed by its ability to inhibit the after hyperpolarization (AHP) in cultured rat sympathetic neurones; type: functional, cell-based; settings: sympathetic neuron
Procedure, shortened: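 SKCa block was read as inhibition of the after-hyperpolarization following action potentials in cultured rat sympathetic neurones. Each compound was tested at two to four concentrations on at least three cells, and IC50 was taken for 50% AHP inhibition. Concentrations above 10–30 μM were generally avoided. Dequalinium was included as reference in each series.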

[2] = Equieffective molar ratio(EMR) to that of the dequalinium, causing 50% inhibition of AHP(action potential).; type: functional
Procedure, shortened: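 AHP inhibition in cultured rat sympathetic neurones. Each compound was tested at two to four concentrations on at least three cells, with dequalinium run as reference in the same series (one to three compounds per series). EMR is the ratio of test compound to dequalinium concentration giving 50% AHP inhibition within the same experiment. Test concentrations above 10–30 μM were generally avoided.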

SMILES | IC50 [1] [µM] | EMR [2]
Nc1c2c([n+](CCCCCCCCCC[n+]3c4c(c(N)c5ccccc53)CCCC4)c3ccccc13)CCCC2 | 1 | 0.9
COc1cc2c3cc1Oc1cc(ccc1O)C[C@@H]1c4c(cc(OC)c(O)c4Oc4ccc(cc4)C[C@@H]3N(C)CC2)CC[N+]1(C)C.[Cl-] | 7.5 | –
Nc1ccc2c(NCc3ccccc3)cc[n+](CCCCCCCCCC[n+]3ccc(NCc4ccccc4)c4ccc(N)cc43)c2c1 | 0.5 | 0.9
CC(=O)O[C@H]1C[C@@H]2CC[C@@H]3[C@H](CC[C@@]4(C)[C@H]3C[C@H]([N+]3(C)CCCCC3)[C@@H]4OC(C)=O)[C@@]2(C)C[C@@H]1[N+]1(C)CCCCC1.[Br-].[Br-] [PANCURONIUM BROMIDE] | 6.8 | –
Cc1cc(N)c2ccccc2[n+]1CCCCCCCCCC[n+]1c(C)cc(N)c2ccccc21.[Cl-].[Cl-] [DEQUALINIUM CHLORIDE] | 0.74 | 1
COc1cc(OC)c(CNc2cc[n+](CCCCCCCCCC[n+]3ccc(NCc4c(OC)cc(OC)cc4OC)c4ccccc43)c3ccccc23)c(OC)c1 | 0.6 | 1
c1ccc2c(c1)ccc[n+]2CCCCCCCCCC[n+]1cccc2ccccc21 | 21 | 15
c1ccc(Oc2cc[n+](CCCCCCCCCC[n+]3ccc(Oc4ccccc4)c4ccccc43)c3ccccc23)cc1 | 2.7 | 6.5

Further lines, with some results ahead:

IC50 [1] [µM] | SMILES | EMR [2]
> 10 | [O-]c1cc[n+](CCCCCCCCCC[n+]2ccc([O-])c3ccccc32)c2ccccc12 | > 10
1.4 | CN(c1ccccc1)c1cc[n+](CCCCCCCCCC[n+]2ccc(N(C)c3ccccc3)c3ccccc32)c2ccccc12 | 1.7
1.4 | Nc1cc[n+](CCCCCCCCCC[n+]2ccc(N)c3ccccc32)c2ccccc12 | 1.3
4.5 | CC(=O)Nc1cc[n+](CCCCCCCCCC[n+]2ccc(NC(C)=O)c3ccccc32)c2ccccc12 | 5.5
1.4 | CN(C)c1cc[n+](CCCCCCCCCC[n+]2ccc(N(C)C)c3ccccc32)c2ccccc12 | 1.4
2.4 | c1ccc(Nc2cc[n+](CCCCCCCCCC[n+]3ccc(Nc4ccccc4)c4ccccc43)c3ccccc23)cc1 | 3.4
14.5 | Cc1cc[n+](CCCCCCCCCC[n+]2ccc(C)c3ccccc32)c2ccccc12 | 26
0.52 | c1ccc(CNc2cc[n+](CCCCCCCCCC[n+]3ccc(NCc4ccccc4)c4ccccc43)c3ccccc23)cc1 | 0.7
